According to ChEMBL document CHEMBL1135739, “Radiolabeled amino acids for tumor imaging with PET: radiosynthesis and biological evaluation of 2-amino-3-[18F]fluoro-2-methylpropanoic acid and 3-[18F]fluoro-2-methyl-2-(methylamino)propanoic acid” (J Med Chem, 2002):
Several values for one entry are separate records, joined by “and”; a condition that tells them apart may be missing. Equal entries are not always repeated.

Tests used:
Rattus norvegicus [1] = species: Rattus norvegicus; experiment: Radioactivity distribution in lung of normal fischer rat after injection of [18F]-fluoro-2-methyl-2-(methylamino)propanoic acid after 5 min.; type: ADME, organism-based; details: in vivo
Outline: (§1)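 Male Fischer 344 rats (200–250 g), fed ad libitum, anesthetized with intramuscular ketamine:xylazine (1:1, 0.1 mL/100 g). About 85 μCi tracer in 0.3 mL sterile water was given by tail-vein catheter. Groups of four were killed at 5, 30, 60 or 120 min. Tissues were weighed and gamma-counted against dose standards, decay-corrected, and expressed as %ID/g (mean ± standard error).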

Rattus norvegicus [2] = species: Rattus norvegicus; experiment: Radioactivity distribution in lung of normal fischer rat after injection of [18F]-fluoro-2-methyl-2-(methylamino)propanoic acid after 60 min.; type: ADME, organism-based; details: in vivo, 1 h; outline: as §1
Rattus norvegicus [3] = species: Rattus norvegicus; experiment: Radioactivity distribution in pancreas of normal fischer rat after injection of [18F]-fluoro-2-methyl-2-(methylamino)propanoic acid after 5 min.; type: ADME, organism-based; details: in vivo; outline: as §1
Rattus norvegicus [4] = species: Rattus norvegicus; experiment: Radioactivity distribution in pancreas of normal fischer rat after injection of [18F]-fluoro-2-methyl-2-(methylamino)propanoic acid after 60 min.; type: ADME, organism-based; details: in vivo, 1 h; outline: as §1
Rattus norvegicus [5] = species: Rattus norvegicus; experiment: Radioactivity distribution in muscle of normal fischer rat after injection of [18F]-fluoro-2-methyl-2-(methylamino)propanoic acid after 5 min.; type: ADME, organism-based, Muscle tissue; details: in vivo; outline: as §1
Rattus norvegicus [6] = species: Rattus norvegicus; experiment: Radioactivity distribution in muscle of normal fischer rat after injection of [18F]-fluoro-2-methyl-2-(methylamino)propanoic acid after 60 min.; type: ADME, organism-based, Muscle tissue; details: in vivo, 1 h; outline: as §1
Rattus norvegicus [7] = species: Rattus norvegicus; experiment: Radioactivity distribution in brain of normal fischer rat after injection of [18F]-fluoro-2-methyl-2-(methylamino)propanoic acid after 120 min.; type: ADME, organism-based; details: in vivo, 2 h
Outline: (§2)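 Normal male Fischer 344 rats (200–250 g), anesthetized with i.m. ketamine:xylazine (1:1), got ~85 μCi of tracer in 0.3 mL sterile water i.v. via tail-vein catheter. Groups of four were killed at 5, 30, 60 or 120 min. Tissues were weighed and gamma-counted against dose standards, and counts were decay-corrected to %ID/g. Results are mean ± standard error (n = 4), compared by one-way ANOVA.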

Rattus norvegicus [8] = species: Rattus norvegicus; experiment: Radioactivity distribution in heart of normal fischer rat after injection of [18F]-fluoro-2-methyl-2-(methylamino)propanoic acid after 120 min.; type: ADME, organism-based; details: in vivo, 2 h; outline: as §2
Rattus norvegicus [9] = species: Rattus norvegicus; experiment: Radioactivity distribution in heart of normal fischer rat after injection of [18F]-fluoro-2-methyl-2-(methylamino)propanoic acid after 30 min.; type: ADME, organism-based; details: in vivo, 0.5 h; outline: as §2
Rattus norvegicus [10] = species: Rattus norvegicus; experiment: Radioactivity distribution in heart of normal fischer rat after injection of [18F]-fluoro-2-methyl-2-(methylamino)propanoic acid after 5 min.; type: ADME, organism-based; details: in vivo; outline: as §2
Rattus norvegicus [11] = species: Rattus norvegicus; experiment: Radioactivity distribution in heart of normal fischer rat after injection of [18F]-fluoro-2-methyl-2-(methylamino)propanoic acid after 60 min.; type: ADME, organism-based; details: in vivo, 1 h; outline: as §2
Rattus norvegicus [12] = species: Rattus norvegicus; experiment: Radioactivity distribution in bone of normal fischer rat after injection of [18F]-fluoro-2-methyl-2-(methylamino)propanoic acid after 120 min.; type: ADME, organism-based, Bone element; details: in vivo, 2 h; outline: as §2
Rattus norvegicus [13] = species: Rattus norvegicus; experiment: Radioactivity distribution in bone of normal fischer rat after injection of [18F]-fluoro-2-methyl-2-(methylamino)propanoic acid after 30 min.; type: ADME, organism-based, Bone element; details: in vivo, 0.5 h; outline: as §2
Rattus norvegicus [14] = species: Rattus norvegicus; experiment: Radioactivity distribution in bone of normal fischer rat after injection of [18F]-fluoro-2-methyl-2-(methylamino)propanoic acid after 5 min.; type: ADME, organism-based, Bone element; details: in vivo; outline: as §2
Rattus norvegicus [15] = species: Rattus norvegicus; experiment: Radioactivity distribution in bone of normal fischer rat after injection of [18F]-fluoro-2-methyl-2-(methylamino)propanoic acid after 60 min.; type: ADME, organism-based, Bone element; details: in vivo, 1 h; outline: as §2
Rattus norvegicus [16] = species: Rattus norvegicus; experiment: Radioactivity distribution in liver of normal fischer rat after injection of [18F]-fluoro-2-methyl-2-(methylamino)propanoic acid after 120 min.; type: ADME, organism-based; details: in vivo, 2 h; outline: as §1
Rattus norvegicus [17] = species: Rattus norvegicus; experiment: Radioactivity distribution in liver of normal fischer rat after injection of [18F]-fluoro-2-methyl-2-(methylamino)propanoic acid after 30 min.; type: ADME, organism-based; details: in vivo, 0.5 h; outline: as §1
Rattus norvegicus [18] = species: Rattus norvegicus; experiment: Radioactivity distribution in liver of normal fischer rat after injection of [18F]-fluoro-2-methyl-2-(methylamino)propanoic acid after 5 min.; type: ADME, organism-based; details: in vivo; outline: as §1
Rattus norvegicus [19] = species: Rattus norvegicus; experiment: Radioactivity distribution in liver of normal fischer rat after injection of [18F]-fluoro-2-methyl-2-(methylamino)propanoic acid after 60 min.; type: ADME, organism-based; details: in vivo, 1 h; outline: as §1
Rattus norvegicus [20] = species: Rattus norvegicus; experiment: Radioactivity distribution in testis of normal fischer rat after injection of [18F]-fluoro-2-methyl-2-(methylamino)propanoic acid after 5 min.; type: ADME, organism-based; details: in vivo
Outline: (§3)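 Male Fischer 344 rats (200–250 g), fed ad libitum, under intramuscular ketamine:xylazine anesthesia, got ~85 μCi radiotracer in 0.3 mL sterile water by tail-vein catheter. Groups of four were killed at 5, 30, 60 or 120 min. Dissected tissues were weighed and gamma-counted with dose standards. Counts were decay-corrected and given as %ID/g, mean ± standard error. Tissues were compared by one-way ANOVA.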

Rattus norvegicus [21] = species: Rattus norvegicus; experiment: Radioactivity distribution in testis of normal fischer rat after injection of [18F]-fluoro-2-methyl-2-(methylamino)propanoic acid after 60 min.; type: ADME, organism-based; details: in vivo, 1 h; outline: as §3
Rattus norvegicus [22] = species: Rattus norvegicus; experiment: Radioactivity distribution in tumor of tumor-bearing fischer rat after injection of [18F]-fluoro-2-methyl-2-(methylamino)propanoic acid after 5 min.; details: in vivo
Rattus norvegicus [23] = species: Rattus norvegicus; experiment: Radioactivity distribution in tumor of tumor-bearing fischer rat after injection of [18F]-fluoro-2-methyl-2-(methylamino)propanoic acid after 60 min.; details: in vivo, 1 h
Rattus norvegicus [24] = species: Rattus norvegicus; experiment: Radioactivity distribution in tumor of tumor-bearing fischer rat after injection of [18F]-fluoro-2-methyl-2-(methylamino)propanoic acid after 120 min.; details: in vivo, 2 h

Question: With CNC(C)(C[18F])C(=O)O.Cl (centres undefined) as the compound, how does the ID/g (Rattus norvegicus [1]) read?
Answer: Its ID/g is 0.53% and 0.61%.

Question: What about the ID/g (Rattus norvegicus [2]) of the same compound?
Answer: Its ID/g is 0.38% and 0.26%.

Question: What about the ID/g (Rattus norvegicus [3]) of the same compound?
Answer: Its ID/g is 2.73% and 2.95%.

Question: And the ID/g (Rattus norvegicus [4])?
Answer: The ID/g was 3.24% and 2.42%.

Question: What about the ID/g (Rattus norvegicus [5]) of the same compound?
Answer: Its ID/g is 0.16% and 0.22%.

Question: And the ID/g (Rattus norvegicus [6])?
Answer: Its ID/g is 0.15% and 0.19%.

Question: And the ID/g (Rattus norvegicus [7])?
Answer: The ID/g was 0.03% and < 0.02%.

Question: What about the ID/g (Rattus norvegicus [8]) of the same compound?
Answer: Its ID/g is 0.17% and 0.19%.

Question: And the ID/g (Rattus norvegicus [9])?
Answer: The ID/g was 0.23%.

Question: And the ID/g (Rattus norvegicus [10])?
Answer: Its ID/g is 0.22% and 0.34%.

Question: And the ID/g (Rattus norvegicus [11])?
Answer: The ID/g was 0.2% and 0.25%.

Question: And the ID/g (Rattus norvegicus [12])?
Answer: Its ID/g is 0.2% and 0.19%.

Question: What about the ID/g (Rattus norvegicus [13]) of the same compound?
Answer: Its ID/g is 0.32%.

Question: What about the ID/g (Rattus norvegicus [14]) of the same compound?
Answer: Its ID/g is 0.34% and 0.33%.

Question: What about the ID/g (Rattus norvegicus [15]) of the same compound?
Answer: The ID/g was 0.29% and 0.23%.

Question: What about the ID/g (Rattus norvegicus [16]) of the same compound?
Answer: Its ID/g is 0.58% and 0.41%.

Question: And the ID/g (Rattus norvegicus [17])?
Answer: Its ID/g is 0.72%.

Question: And the ID/g (Rattus norvegicus [18])?
Answer: Its ID/g is 0.79% and 0.94%.

Question: And the ID/g (Rattus norvegicus [19])?
Answer: The ID/g was 0.78% and 0.85%.

Question: What about the ID/g (Rattus norvegicus [20]) of the same compound?
Answer: The ID/g was 0.17% and 0.19%.

Question: What about the ID/g (Rattus norvegicus [21]) of the same compound?
Answer: Its ID/g is 0.08%.

Question: What about the ID/g (Rattus norvegicus [22]) of the same compound?
Answer: The ID/g was 1.29%.

Question: What about the ID/g (Rattus norvegicus [23]) of the same compound?
Answer: Its ID/g is 2.28%.

Question: What about the ID/g (Rattus norvegicus [24]) of the same compound?
Answer: The ID/g was 1.94%.
